Results collected from several papers.
Lines come from different studies, so protocols differ.
AURKA: Aurora kinase A (AURKA, Homo sapiens, UniProt O14965)
DHFR: Dihydrofolate reductase (DHFR, Homo sapiens, UniProt P00374)
MMP3: Stromelysin-1 (MMP3, Homo sapiens, UniProt P08254)
Aldo-keto reductase family 1 member B1: Aldo-keto reductase family 1 member B1 (Bos taurus, UniProt P16116)
FLT3: Receptor-type tyrosine-protein kinase FLT3 (FLT3, Homo sapiens, UniProt P36888)
CSNK1D: Casein kinase I isoform delta (CSNK1D, Homo sapiens, UniProt P48730)
TYRO3: Tyrosine-protein kinase receptor TYRO3 (TYRO3, Homo sapiens, UniProt Q06418)
F2: Prothrombin (F2, Bos taurus, UniProt P00735)
FAAH: Fatty-acid amide hydrolase 1 (FAAH, Homo sapiens, UniProt O00519)
CAMK2A: Calcium/calmodulin-dependent protein kinase type II subunit alpha (CAMK2A, Homo sapiens, UniProt Q9UQM7)

| Compound | target | read-out | action | technique | notes | IC50 |
| --- | --- | --- | --- | --- | --- | --- |
| Cc1cnc(-c2ccc(-c3ccc(NC(=O)Nc4c(F)cc(F)cc4F)cc3F)c3c2C(=O)NC3)[nH]1 | AURKA | enzyme activity | inhibitor |  |  | 0.00038 µM |
| COc1ccc2c(Oc3ccc4c(C(=O)Nc5ccccc5N)cccc4c3)ccnc2c1 | AURKA | enzyme activity | inhibitor |  |  | > 0.5 µM |
| CC(Cc1ccc(C(C)(C)C)cc1)C(NN)c1nnnn1Cc1ccc2c(c1)OCO2 (stereo not drawn) | Endothiapepsin (EAPA, Cryphonectria parasitica, UniProt P11838) | enzyme activity | inhibitor | fluorescence |  | 18 µM |
| CSCC[C@H](NC(=O)[C@H](Cc1c[nH]c2ccccc12)NC(=O)CNC(=O)[C@H](Cc1ccc(O)cc1)NC(=O)[C@H](C)NC(=O)[C@@H](CCC(=O)O)NC(=O)CN1CCN(CC(=O)O)CCN(CC(=O)O)CCN(CC(=O)O)CC1)C(=O)N[C@@H](CC(=O)O)C(=O)N[C@@H](Cc1cccc2ccccc12)C(N)=O | Gastrin/cholecystokinin type B receptor (CCKBR, Homo sapiens, UniProt P32239) | ligand displacement |  | radioligand |  | 0.00351 µM |
| N[C@H](Cc1c[nH]c2ccccc12)C(=O)O | DHFR | enzyme activity | inhibitor |  |  | 2000 µM |
| CN(C)CC#Cc1ccc2[nH]c3c(c2c1)-c1nc(N)ncc1CCC3 | Serine/threonine-protein kinase ULK3 (ULK3, Homo sapiens, UniProt Q6PHR2) | enzyme activity | inhibitor | radiometric |  | > 10 µM |
| CC(C)C[C@H](CC(=O)NO)C(=O)N[C@@H](Cc1ccccc1)C(=O)NCCN1CCOCC1 | MMP3 | enzyme activity | inhibitor | fluorescence |  | 0.225 µM |
| CC(=N/N=c1\scc(-c2ccc(Cl)cc2)n1Cc1ccccc1)C12CC3CC(CC(C3)C1)C2 | Aldo-keto reductase family 1 member B1 | enzyme activity | inhibitor | absorbance |  | 2.18 µM |
| c1cc(Nc2nccc(NC3CCCCC3)n2)cc(-n2ccnc2)c1 | FLT3 | enzyme activity | inhibitor |  |  | 0.016 µM |
| N#Cc1ccc(Cn2ccc3c4c(N)nc(N)nc4ccc32)cc1 | DHFR | enzyme activity | inhibitor |  |  | 0.0068 µM |
| O=C(Nc1ccc(Cl)cc1)N1CCC(n2c(=O)[nH]c3c(Br)cccc32)CC1 | Formamidopyrimidine-DNA glycosylase (Escherichia coli, UniProt P05523) | enzyme activity | inhibitor |  |  | > 100 µM |
| O=C1NCCc2[nH]c(-c3cccnc3)cc21 | CSNK1D | enzyme activity | inhibitor |  |  | > 100 µM |
| Nc1nc(Nc2ccc3c(c2)CC[C@@H](N2CCCC2)CC3)nn1-c1cc2c(nn1)-c1ccccc1CCC2 | TYRO3 | enzyme activity | inhibitor |  |  | 0.927 µM |
| CC(=N/N=c1\scc(-c2ccc(Br)cc2)n1-c1ccccc1C)C12CC3CC(CC(C3)C1)C2 | Aldo-keto reductase family 1 member B1 | enzyme activity | inhibitor | absorbance |  | 10.2 µM |
| Cc1ccc(NC(=O)c2ccc(C)c(C(F)(F)F)c2)cc1C#Cc1nn(C2CCC(O)CC2)c2ncnc(N)c12 (stereo not drawn) | TYRO3 | enzyme activity | inhibitor | radiometric |  | 0.351 µM |
| CC(C)Nc1ccnc(Nc2cccc(-c3ccncc3)c2)n1 | FLT3 | enzyme activity | inhibitor |  |  | 0.284 µM |
| O=C(Nc1ccccc1C=NNS(=O)(=O)c1ccc2ccccc2c1)c1ccc([N+](=O)[O-])cc1 | UDP-N-acetylmuramate--L-alanine ligase (murC, Escherichia coli K-12, UniProt P17952) | enzyme activity | inhibitor | absorbance |  | 27 µM |
| CC1=C(/C=C/C(C)=C/C=C/C(C)=C/C(=O)O)C(C)(C)CCC1 | F2 | enzyme activity | inhibitor | fluorescence |  | 223 µM |
| C/C(=N/N=c1/scc(-c2ccc(Cl)cc2)n1-c1ccccc1)c1ccc2c(c1)OCCO2 | Aldo-keto reductase family 1 member B1 | enzyme activity | inhibitor | absorbance |  | 14.5 µM |
| c1cncc(-c2cccc(Nc3nccc(NC4CCCCC4)n3)c2)c1 | FLT3 | enzyme activity | inhibitor |  |  | 0.032 µM |
| O=C(Oc1nsnc1N1CCC(Cc2ccccc2)CC1)N1CCCCC1 | FAAH | enzyme activity | inhibitor |  | cell membranes | 0.324 µM |
| CC(C)Nc1ccnc(Nc2cccc(-c3nccs3)c2)n1 | FLT3 | enzyme activity | inhibitor |  |  | 0.475 µM |
| CC(=N/N=c1\scc(-c2ccc(Cl)cc2)n1-c1c(C)cccc1C)C12CC3CC(CC(C3)C1)C2 | Aldo-keto reductase family 1 member B1 | enzyme activity | inhibitor | absorbance |  | 3.51 µM |

| Compound | target | read-out | action | technique | notes | IC50 |
| --- | --- | --- | --- | --- | --- | --- |
| C[C@@H]1Cc2ccccc2N1C(=O)NCCCCN(C)[C@@H]1Cc2cccc3[nH]c(=O)n(c23)C1 | 5-hydroxytryptamine receptor 2C (HTR2C, Homo sapiens, UniProt P28335) | ligand displacement |  | radioligand |  | > 10 µM |
| COc1ccc(S(=O)(=O)N2Cc3cc(O)c(O)cc3CC2C(=O)NO)cc1 (stereo not drawn) | MMP3 | enzyme activity | inhibitor |  |  | 10 µM |
| COC(=O)c1cccc(Nc2nccc(NC3CCCCC3)n2)c1 | FLT3 | enzyme activity | inhibitor |  |  | 0.978 µM |
| C/C(=N/N=c1/scc(-c2ccc(Br)cc2)n1-c1ccccc1)c1ccc2c(c1)OCCO2 | Aldo-keto reductase family 1 member B1 | enzyme activity | inhibitor | absorbance |  | 5.96 µM |
| CC/C=C\C/C=C\C/C=C\C/C=C\C/C=C\CCCC(=O)O | DNA topoisomerase 2-alpha (TOP2A, Homo sapiens, UniProt P11388) | enzyme activity | inhibitor |  |  | 10 µM |
| CC(C)(C)n1nc(-c2cnc3cc(OC4CC4)ccc3c2)c(C(N)=O)c1N | CAMK2A | cell-free assay | inhibitor |  |  | > 10 µM |
| O=[N+]([O-])c1ccc(-c2cs/c(=N/N=C\c3c[nH]c4ccccc34)n2Cc2ccccc2)cc1 | Aldo-keto reductase family 1 member B1 | enzyme activity | inhibitor | absorbance |  | 1.52 µM |
| c1cc(Nc2nccc(NC3CCCCC3)n2)cc(-c2cnccn2)c1 | FLT3 | enzyme activity | inhibitor |  |  | 0.02 µM |
| O=C(Oc1nsnc1N1CCCCC1)N1CCc2ccccc2C1 | FAAH | enzyme activity | inhibitor |  | cell membranes | 0.562 µM |
| CC[C@@H](C)Nc1ccnc(Nc2cccc(-c3cccnc3)c2)n1 | FLT3 | enzyme activity | inhibitor |  |  | < 0.006 µM |
| Cc1ccc(C(=O)Nc2ccc(Oc3cc4cnn(C)c4cc3-c3cn[nH]c3)c(F)c2)c(=O)n1-c1ccc(F)cc1 | TYRO3 | cell growth or viability |  | ATP luminescence |  | 0.028 µM |
| CN1CCN(c2ccc(Nc3ncc4cc(C#N)c(=O)n(C5CCCC5)c4n3)cc2)CC1 | CSNK1D | enzyme activity | inhibitor |  |  | 1.77 µM |
| CN(C)c1ccc(Nc2nc(-c3ccncc3)nc3c2CC(N)CC3)cc1 (stereo not drawn) | Prostaglandin G/H synthase 1 (PTGS1, Homo sapiens, UniProt P23219) | enzyme activity | inhibitor |  |  | ~4.5 µM |
| CC(C)(C)n1nc(-c2ccc3nc(OC4CC4)ccc3c2)c(C(N)=O)c1N | CAMK2A | cell-free assay | inhibitor |  |  | > 10 µM |
| Cc1nccc2c1c(=O)n(C)c1cc(OC[C@@H](N)CC(C)C)c(C#N)cc21 | BMP-2-inducible protein kinase (BMP2K, Homo sapiens, UniProt Q9NSY1) | enzyme activity | inhibitor |  |  | 0.045 µM |
| O=[N+]([O-])c1ccc(-c2nc3ccccc3n2Cc2ccccc2)cc1 | DHFR | enzyme activity | inhibitor |  |  | 12.3 µM |
| COc1cccc(-n2c(-c3ccc([N+](=O)[O-])cc3)cs/c2=N/N=C\c2c[nH]c3ccccc23)c1 | Aldo-keto reductase family 1 member B1 | enzyme activity | inhibitor | absorbance |  | 4.21 µM |
| Cc1ccc2nc(-c3ccc([N+](=O)[O-])cc3)n(Cc3ccc(Cl)cc3)c2c1 | DHFR | enzyme activity | inhibitor |  |  | 8.01 µM |
| CONc1ccnc(Nc2cccc(-c3cccnc3)c2)n1 | FLT3 | enzyme activity | inhibitor |  |  | > 34 µM |
| Fc1ccc(C2CCN(c3nc(-c4ccccn4)nc4ccccc34)C2)cc1 (stereo not drawn) | Sterol 14-alpha demethylase (CYP51, Trypanosoma cruzi, UniProt Q7Z1V1) | enzyme activity | inhibitor | fluorescence |  | > 100 µM |
| O=C(Oc1nsnc1N1CCC(c2ccccc2)CC1)N1CCCCC1 | FAAH | enzyme activity | inhibitor |  | cell membranes | 1.48 µM |
| CC1=C(/C=C/C(C)=C/C=C/C(C)=C/CO)C(C)(C)CCC1 | F2 | enzyme activity | inhibitor | fluorescence |  | 531 µM |
